Experimental data collected from several papers.
Each line is one published result; the experiments were not run side by side. pIC50: −log10 of the molar value.
Observed: cell growth or viability

SMILES | cell line | test | setting | pIC50
Cc1ncn2c(=O)n(C)nnc12 | T98G | resazurin | 7 days | 5.22
CC(=O)SCc1cc(=O)oc2cc(O)ccc12 | HEK293 | MTT | 36 h | < 4.70
O=C1Nc2ccccc2-c2cnc(NCc3c(F)ccc4c3CCO4)n3cnc1c23 | KARPAS-422 | CCK-8 | 7 days | 7.17
CC(=O)Oc1ccc2c(CSC(C)=O)cc(=O)oc2c1 | HEK293 | MTT | 36 h | < 4.70
C=CC(=O)Nc1cc(Nc2nc(N3CCc4sccc4C3)c3cccnc3n2)c(OC)cc1N(C)C | NCI-H1975 | MTT |  | < 4.30
Cc1[nH]c(C)c(-c2ccc(OCc3cc(C(F)(F)F)cc(C(F)(F)F)c3)nc2)c(=O)c1Br | HEK293 |  |  | < 5.00
CCC(=O)Nc1cc(Nc2nc(Nc3cnn(C)c3)c3sccc3n2)c(OC)cc1N(C)CCN(C)C | NCI-H1975 | MTT |  | < 4.30
CC(C)C[C@H](NC(=O)[C@H](Cc1ccccc1)NC(=O)c1cnccn1)B(O)O | MKN-1 | ATP luminescence |  | 8.28
CCN(CC)C(=O)c1ncn2c(=O)n(C)nnc12 | T98G | resazurin | 7 days | 3.80
C=CC(=O)Nc1cc(Nc2nc(N3CCc4sccc4C3)c3cccnc3n2)c(OC)cc1N1CCSCC1 | NCI-H1975 | MTT |  | 6.51
CCCCCCCCc1c(C)[nH]c(C)c(Cl)c1=O | HEK293 |  |  | < 5.00
CCCCN(CCCC)C(=O)c1ncn2c(=O)n(C)nnc12 | T98G | resazurin | 7 days | 3.85
C=C(Cl)C(=O)Nc1cc(Nc2nc(Nc3cnn(C)c3)c3sccc3n2)c(OC)cc1N1CCN(C)CC1 | NCI-H1975 | MTT |  | 6.97
Cc1cc(=O)c(-c2ccc(Oc3cccc(Cl)c3)cc2)c(C)[nH]1 | HEK293 |  |  | < 5.00
C[C@H](O)C(=O)CCCCCCC(=O)Nc1cccc(-c2cn(-c3ccccc3)nn2)c1 | HEK293 | XTT |  | 4.80
C=CC(=O)Nc1cc(Nc2nc(N3CCc4sccc4C3)c3cccnc3n2)c(OC)cc1N1CCN(C(C)=O)CC1 | NCI-H1975 | MTT |  | 6.16
CC[C@@H](C)[C@H](N)C(=O)N1Cc2ccccc2C1 | SET-2 | ATP luminescence |  | 7.05
O=C(Nc1ccc(OC2CCN(Cc3ccccc3)C2)c(Cl)c1)c1cccs1 (stereo not shown) | HEK293 |  |  | < 5.00
C=CC(=O)Nc1cccc(Nc2nc(Nc3ccc(OCCOC)cc3)ncc2F)c1 | CNE2Z |  |  | 5.20

SMILES | cell line | test | setting | pIC50
Cc1[nH]c(C)c(-c2ccc(-c3cc(C(F)(F)F)cc(C(F)(F)F)c3)nc2)c(=O)c1Br | HEK293 |  |  | < 5.00
CC#CC(=O)N1CCC[C@H]1c1nc(-c2ccc(C(=O)Nc3ccccn3)cc2)c2c(N)nccn12 | TMD8 | CCK-8 | 72 h | 7.85
COc1ccc2oc(=O)cc(CCl)c2c1 | HEK293 | MTT | 36 h | < 4.70
Cc1[nH]c(C)c(-c2ccc(-c3cccc(C(F)(F)F)c3)nc2)c(=O)c1Br | HEK293 |  |  | < 5.00
C=CC(=O)Nc1cccc(N2C(=O)OC(C)c3cnc(Nc4ccc(N5CCN(C)CC5)cc4OC)nc32)c1 (stereo not shown) | TMD8 | CCK-8 | 72 h | 7.55
O=c1cc(CCl)c2c(O)cc(O)cc2o1 | HEK293 | MTT | 36 h | < 4.70
COc1cc(N(C)CCN(C)C)c(NC(=O)/C=C/C(C)C)cc1Nc1nc(Nc2cnn(C)c2)c2sccc2n1 | NCI-H1975 | MTT |  | 6.53
C=CC(=O)N1CCC[C@@H](n2nc(-c3ccc(Oc4ccccc4)cc3)c3c(N)ncnc32)C1 | CNE2Z |  |  | < 5.00
C/C=C/COc1ccc(-c2c(C)[nH]c(C)c(Cl)c2=O)cc1 | HEK293 |  |  | < 5.00
Cn1nnc2c(C(N)=O)ncn2c1=O | T98G | resazurin | 7 days | 3.18
COc1c(C)[nH]c(C)c(-c2ccc(Oc3cccc(C(F)(F)F)c3)cc2)c1=O | HEK293 |  |  | < 5.00
C=C(Cl)C(=O)Nc1cc(Nc2nc(Nc3cnn(C)c3)c3sccc3n2)c(OC)cc1N(C)CCN(C)C | NCI-H1975 | MTT |  | 7.64
O=C1NCCc2[nH]c(-c3ccncc3)cc21 | SK-MEL-28 |  |  | 5.02
N[C@@H](CC(=O)N1CCN(C(c2ccc(F)cc2)c2ccc(F)cc2)CC1)C(=O)N1Cc2ccccc2C1 | SET-2 | ATP luminescence | 48 h | 6.43
COc1ccc(F)cc1C(=O)NCc1ccc(-c2nn([C@@H](C)C(F)(F)F)c(N)c2C(N)=O)cc1 | Rec1 | ATP luminescence | 72 h | 8.51
C=C(Cl)C(=O)Nc1cc(Nc2nc(N3CCCC3)c3sccc3n2)c(OC)cc1N(C)CCN(C)C | NCI-H1975 | MTT |  | 6.90
COc1cc2c(Nc3ccc(Cl)c(Cl)c3F)ncnc2cc1OC[C@@H]1C[C@@H]2CN(C)C[C@@H]2C1 | GBM6 | ATP luminescence | 18 days, 3D culture | 6.99
CC(=O)Oc1ccc2ccc(=O)oc2c1CBr | HEK293 | MTT | 36 h | < 4.70
